Sampled rows, rich in hits. Any-hit rate of the full collection: about 2.1%.
STAT1 blocker – STAT1 signaling inhibition; AID 920; actives 0.35% (n = 200,000); NIH 3T3 STAT1-luciferase reporter, IFN-gamma, luminescence; inhibition, % at 5.5 µM;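 active means inhibition above a set limit, the mean inhibition across all tested compounds plus 3 SD, cut at about 34% in these data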
STAT3 act – STAT3 signaling activation | U3A cells, IL-6 STAT3-luciferase reporter, luminescence; 100% = signal with IL-6 EC80 alone | activation (% of control), % at 5.6 µM | actives 0.91% (n = 190,000);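 active means activation above the screen-wide mean of compound activation plus 3 SD, cut at about 130% in these data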
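Test system: STAT3-luciferase reporter U3A cells; Detection: reporter luminescence signal; Times: 1 h compound pre-exposure, 6 h IL-6 stimulation, 37 °C; Benchmarks: IL-6-only high control; Also added: IL-6 stimulus at 33 ng/mL final.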
TNF death inh – TNF-alpha cell death inhibition in Jurkat FADD-/- cells. Jurkat FADD-/- TNF necroptosis rescue, ATP luminescence, 24 h; 0 = TNF only, 100 = no-TNF cells. activation (protection from cell death), % at 10 µM. actives 0.068% (n = 220,000). AID 463075;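 active means activation, meaning protection from cell death, of at least 50% relative to plate controls; inactive means activation below 50%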;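 further: necroptosis triggered by 40 ng/mL TNF-alpha added together with compound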
zVAD death inh – L929 zVAD cell death inhibition | L929 zVAD necroptosis rescue, ATP luminescence, 24 h; with zVAD 60 µM | viability rescue, % at 10 µM | actives 0.38% (n = 220,000);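 active means activation, scaled between plate controls, above about 75%, limit read from the data; inactive means activation under that limit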
STAT3 inh-1 – reduces IL-6 driven STAT3 reporter signal. AID 862. actives 0.89% (n = 190,000). U3A cells, IL-6 STAT3-luciferase reporter, luminescence; host cell line lacks STAT1. inhibition, % at 5.5 µM;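 active means inhibition above the mean inhibition across all screened compounds plus 3 SD, cut at about 44% in these data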
STAT3 inh-2 – confirmation of STAT3 signaling inhibitors. shares compounds with STAT3 inh-1. U3A cells, IL-6 STAT3 luciferase reporter, luminescence; cell line lacks STAT1. inhibition, % at 5.7 µM. actives 45% (n = 1,200). AID 1265;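 active means inhibition above the hit cutoff computed for the primary STAT3 screen, cut at about 44% in these data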
NFkB inh 2 – NF-kappaB inhibition in STAT3 inhibitor counter-screen; inhibition, % at 5.7 µM; shares compounds with STAT3 inh-1; actives 36% (n = 1,200); HEK293T NF-kB luciferase reporter, TNF-alpha induced;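 active means inhibition above the mean of solvent-only control wells plus 3 SD, cutoff set per campaign, cut at about 13% in these data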
STAT1 inh 2 – inhibits STAT1, counter-screen to STAT3 inhibitors; actives 27% (n = 1,200); NIH 3T3 STAT1-luciferase reporter, IFN-gamma induced, luminescence; inhibition, % at 5.7 µM; shares compounds with STAT3 inh-1;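 active means inhibition above the mean plus 3 SD of solvent-only control wells, limit set per screening run, cut at about 16% in these data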
A number is an active result; i = inactive; nt = no result shown.

SMILES | STAT1 blocker | STAT3 act | TNF death inh | zVAD death inh | STAT3 inh-1 | STAT3 inh-2 | NFkB inh 2 | STAT1 inh 2
CC1C/C(=C/c2ccncc2)C(=O)/C(=C/c2ccncc2)C1 (centres undefined) | i | i | i | i | 53 | 44 | i | 19
O=C(N/N=C/c1c[nH]c2ccc(Br)cc12)c1ccn(Cc2ccc(Cl)cc2)n1 | i | i | i | i | i | nt | nt | nt
CC(C)CC(c1nnnn1CC1CCCO1)N1CCN(Cc2ccc3c(c2)OCO3)CC1 (centres undefined) | i | i | i | i | i | nt | nt | nt
Cc1ccc(S(=O)(=O)N(C)C)cc1NC(=O)CSc1nnnn1-c1ccc(O)cc1 | nt | nt | i | i | nt | nt | nt | nt
Cc1nc2ccccc2cc1OCc1ccc(Cl)cc1 | i | i | i | i | 71 | 80 | 13 | i
Cn1c(=O)oc2cc(S(=O)(=O)N3CCCC(C(=O)NC4CCCc5ccccc54)C3)ccc21 (centres undefined) | i | i | i | i | 81 | 75 | 34 | i
CCCCCc1ccc(OCCCC[n+]2cccc(C)c2)c(CCCCC)c1 | i | i | i | i | 58 | 48 | i | 26
CCOc1ccc(-c2nc(-c3ccccc3C)no2)cc1 | i | i | i | i | 46 | i | i | i
COc1ccc(N(C(=O)c2ccco2)C(C(=O)NC2CCCCC2)c2cccs2)cc1OC (centres undefined) | i | i | i | i | i | nt | nt | nt
c1c2c(cc3sc(N4CCCCC4)nc13)OCO2 | i | i | i | i | 62 | i | i | i
Cc1ccc(COC(=O)c2nn(C)c(=O)c3ccccc23)cc1 | i | i | i | i | 52 | 47 | 17 | 21
COc1ccc([N+](=O)[O-])c(OC)c1C(=O)Nc1ccc(F)cc1F | nt | nt | i | i | nt | nt | nt | nt
CC1Cc2cc(-c3csc(NC(=O)Cc4ccccc4)n3)ccc2N1S(C)(=O)=O (centres undefined) | i | i | i | i | 66 | 53 | 13 | i
O=C(Nc1nonc1NC(=O)c1cccs1)c1cccs1 | i | i | i | i | 44 | 47 | 13 | i
COc1ccc(N=CC2=C(O)c3ccccc3C2=O)cc1 | i | i | i | i | 92 | i | 25 | i
CCCc1nnc(NC(=O)CCC(=O)N2CCN(CCOc3ccc(C)cc3)CC2)s1 | i | i | i | i | 50 | i | i | i
Cc1nc(OCc2ccccc2)c2ccccc2n1 | i | i | i | i | i | nt | nt | nt
Cc1nn(C)c(C)c1/C=C/C(=O)O | i | i | i | i | i | nt | nt | nt
Cc1ccc(Nc2cc(=O)[nH]c(=O)[nH]2)cc1Cl | i | i | i | i | i | nt | nt | nt
CC(=O)Nc1ccc(-c2csc(Nc3ccc(Cl)cn3)n2)cc1 | i | i | i | i | 52 | 46 | i | i
Cc1ccc(NC(=O)Nc2nnc(-c3ccccc3)o2)cc1 | i | i | i | i | i | nt | nt | nt
COC(=O)c1ccc(C)c(NS(=O)(=O)c2ccc3c(c2)OCCO3)c1 | i | i | i | i | i | nt | nt | nt
COc1ccc(/C=C2/SC(=S)N(c3ccc(S(=O)(=O)Nc4nccs4)cc3)C2=O)cc1 | nt | nt | i | i | nt | nt | nt | nt
Cc1c(C(=O)OCCOc2ccccc2)[nH]c2c1C(=O)CCC2 | i | i | i | i | 59 | i | i | i
CCCCCc1ccc(OCCCC[n+]2ccccc2)c(CCCCC)c1 | i | i | i | i | i | nt | nt | nt
SMILES | STAT1 blocker | STAT3 act | TNF death inh | zVAD death inh | STAT3 inh-1 | STAT3 inh-2 | NFkB inh 2 | STAT1 inh 2
CC[n+]1c(/C=C2\Sc3ccccc3N2C)ccc2cccc(C)c21 | i | i | i | i | 84 | 80 | 31 | i
O=C(c1ccco1)N1CCN(S(=O)(=O)Cc2ccc(Cl)cc2)CC1 | i | i | i | i | i | nt | nt | nt
CCOc1cc(C(=O)Nc2ccccc2N2CCOCC2)ccc1OCC(=O)N1CCCCC1 | i | i | i | i | i | nt | nt | nt
C/C(=N\NC(=S)NCc1ccccc1)c1ccc2ccccc2c1OC(F)F | i | i | i | i | i | nt | nt | nt
CC(C)N1C/C(=C/c2cccnc2)C(=O)/C(=C/c2cccnc2)C1 | i | i | i | i | i | nt | nt | nt
CCOc1ccc(C(=O)Nc2cc(C)on2)cc1 | i | i | i | i | 46 | i | i | i
O=C(CN1CC(=O)Nc2ccccc21)Nc1ccc(F)c(F)c1 | i | i | i | i | i | nt | nt | nt
Cc1c(Cl)cnc(NC(=O)COC(=O)c2ccc3ncsc3c2)c1Cl | i | i | i | i | 50 | i | i | i
Cc1ccc(OCCN2CCN(C(=O)CCC(=O)Nc3nnc(C(C)C)s3)CC2)cc1 | i | i | i | i | 50 | i | i | i
CC(C)c1[nH]nc2c1C(C(C)C)C(C#N)=C(N)O2 (centres undefined) | i | i | i | i | i | nt | nt | nt
Cc1cc(C)n(-c2ccc(C(=O)Nc3ccc(S(=O)(=O)NCc4ccco4)cc3)cc2)n1 | i | i | i | i | 75 | 56 | 17 | 19
CC(=O)c1sc(NC(=O)C2COc3ccccc3O2)nc1C (centres undefined) | i | i | i | i | 74 | i | i | i
COc1ccc(-c2nn(C)c(=O)c3ccccc23)cc1NC(=O)COc1ccc(C)cc1 | i | i | i | i | 65 | 49 | i | i
CCOC(=O)N1CCN(C(=O)c2ccc3c(=O)n(Cc4ccccc4)c(=S)[nH]c3c2)CC1 | i | i | i | i | i | nt | nt | nt
CC1(C)CC(=O)C=C(NCc2ccco2)C1 | i | i | i | i | i | nt | nt | nt
Cc1cc(C)n(Cc2ccc(NC(=O)c3ccc(COc4ccccc4Br)cc3)cc2)n1 | i | i | i | i | 52 | 52 | i | i
CC1C/C(=C/c2cccn2C)C(=O)/C(=C/c2cccn2C)C1 (centres undefined) | i | i | i | i | i | nt | nt | nt
Cc1ccc2[nH]c3c(N4CCN(Cc5ccc6c(c5)OCO6)CC4)ncnc3c2c1 | i | i | i | i | 54 | i | 15 | 17
CC(=O)Nc1cc(OC(=O)c2ccco2)cc(OC(=O)c2ccco2)c1 | i | i | i | i | i | nt | nt | nt
OC(COCCOc1ccc(Br)cc1)CN1CCN(Cc2ccccc2)CC1 (centres undefined) | i | i | i | i | i | nt | nt | nt
CCN1/C(=C/c2ccc3cc(C)ccc3[n+]2CC)Sc2ccccc21 | i | i | i | i | 91 | 88 | 37 | 21
CC(=O)Nc1ccc(SCC(=O)c2cc(C)n(-c3ccccc3)c2C)cc1 | i | i | i | i | 44 | i | i | i
Cc1cccc(OCC(=O)Nc2ccc(S(=O)(=O)N3CCN(C)CC3)cc2)c1 | i | i | i | i | i | nt | nt | nt
Cc1sc2ncnc(NCC3COc4ccccc4O3)c2c1C (centres undefined) | i | i | i | i | 74 | 83 | 32 | 23
CCN=c1scc(-c2ccc3c(c2)NC(=O)CO3)n1N=C1CCCC1 | i | i | i | i | 73 | 64 | 14 | i
CCC(C)NC(=O)CSc1nnc(-c2ccc(C(C)(C)C)cc2)n1C (centres undefined) | i | i | i | i | i | nt | nt | nt
